Source: PubChem (Johns Hopkins Ion Channel Center)
TRPC4 inh – blocks the mouse TRPC4 cation channel; Q9QUQ5; AID 2247; 300,000 tested, 0.39% active; B-score at 10 µM; HEK293 TRPC4beta/mu-opioid, DAMGO-evoked Fluo4 calcium flux; hits give low values;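 active = B-score over 3 SD under the library average, no early fluorescence shift, positive overall ratio signal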
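Material: HEK293 cells with stable TRPC4beta plus mu-opioid receptor expression / Probe or stimulus: DAMGO in two steps, submaximal then maximal / Compound: single concentration per test compound / Technique: kinetic Fluo4 fluorescence imaging of calcium influx / Read-out: per-well B score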
TRPC4 PAM – allosterically enhances the mouse TRPC4 cation channel; Q9QUQ5; HEK293 TRPC4beta/mu-opioid, DAMGO EC20, Fluo-4 Ca2+ flux; hits give high values; B-score at 10 µM; 310,000 tested, 0.42% active;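 active = B-score of calcium response area above 5 SD of library B-scores, with initial fluorescence ratio within 5 SD of library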;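 note: B-score of integrated fluorescence ratio over time as area under calcium response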
TRPC6 act – activators of mouse TRPC6 channel; B-score at 10 µM; Q61143; 310,000 tested, 0.13% active; HEK293-TRPC6 membrane potential dye fluorescence; hits give high values;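 active = B-score of the integrated fluorescence ratio above library mean plus 3 SD, and starting fluorescence ratio within library mean plus 5 SD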;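 note: higher score means more depolarization so channel activation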
Target sequence (Q61143 whole entry, looked up): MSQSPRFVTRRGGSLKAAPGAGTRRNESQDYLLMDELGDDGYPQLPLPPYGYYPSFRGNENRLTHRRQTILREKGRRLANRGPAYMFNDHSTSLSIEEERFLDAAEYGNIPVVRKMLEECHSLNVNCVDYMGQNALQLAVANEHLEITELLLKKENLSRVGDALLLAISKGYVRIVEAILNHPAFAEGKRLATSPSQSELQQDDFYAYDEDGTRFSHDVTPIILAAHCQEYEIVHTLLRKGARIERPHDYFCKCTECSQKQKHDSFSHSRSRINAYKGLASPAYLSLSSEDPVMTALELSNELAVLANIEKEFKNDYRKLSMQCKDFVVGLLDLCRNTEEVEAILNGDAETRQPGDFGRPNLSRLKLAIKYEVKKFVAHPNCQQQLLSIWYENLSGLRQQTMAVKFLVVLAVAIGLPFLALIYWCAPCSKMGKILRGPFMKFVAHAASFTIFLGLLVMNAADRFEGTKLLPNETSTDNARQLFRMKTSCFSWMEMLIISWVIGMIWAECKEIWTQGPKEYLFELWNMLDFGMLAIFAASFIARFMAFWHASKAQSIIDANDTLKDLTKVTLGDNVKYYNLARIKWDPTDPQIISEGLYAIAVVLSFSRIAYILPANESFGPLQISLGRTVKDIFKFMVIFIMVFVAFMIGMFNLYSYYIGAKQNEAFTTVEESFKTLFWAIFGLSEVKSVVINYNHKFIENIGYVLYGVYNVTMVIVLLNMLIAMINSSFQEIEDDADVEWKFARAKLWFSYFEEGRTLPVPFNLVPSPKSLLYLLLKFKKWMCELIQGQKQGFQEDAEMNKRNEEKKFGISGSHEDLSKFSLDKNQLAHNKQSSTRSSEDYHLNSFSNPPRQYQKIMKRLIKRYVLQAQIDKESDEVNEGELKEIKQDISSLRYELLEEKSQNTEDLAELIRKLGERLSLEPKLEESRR
TRPC4 act – TRPC4 (mouse) channel activation; 310,000 tested, 0.49% active; HEK293 TRPC4beta/mu-opioid, Fluo4 calcium fluorescence; hits give high values; B-score at 10 µM; Q9QUQ5;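 active = B-score above 5 SD of library B-scores, and initial fluorescence ratio not above library mean plus 5 SD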;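 note: positive B-score marks a calcium rise read as TRPC4 activation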
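Test system: HEK293 cells stably co-expressing mouse TRPC4beta and mu-opioid receptor | Schedule: Fluo4 dye loading 45 min at room temperature, 110 s recording | Measured by: Kinetic Fluo4 calcium fluorescence, 5 s baseline at 1 Hz | Evaluation: B score of integrated ratio | Controls: Buffer (low) and maximal DAMGO (high)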
TRPC6 inhibitor – mouse TRPC6 channel inhibition; 310,000 tested, 1.1% active; HEK293-TRPC6, membrane potential dye, ACh-evoked depolarization; hits give low values; B-score at 10 µM; Q61143; AID 2553;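 active = B-score under library mean minus 3 SD, initial fluorescence not abnormally high, positive integrated signal ratio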;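 note: B-score derived from integrated fluorescence ratio over the kinetic read; more negative B-score means stronger inhibition of depolarization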
Numbers without * were called inactive; i = inactive. Rows were chosen to be rich in hits. Some 2.3% of all compounds tested hit in one or more screens of this group.

SMILES	TRPC4 inh	TRPC4 PAM	TRPC6 act	TRPC4 act	TRPC6 inhibitor
CN(C)CCN1C(=O)C2C(C(=O)Nc3cc(Cl)cc(Cl)c3)C3C=CC2(O3)C1C(=O)NC1CCCCC1 (stereo unspecified)	-7*	i	i	i	i
CCCCOc1ccc(Nc2cc(Cl)ccc2C(=O)O)cn1	-7*	i	i	i	i
CCn1c2ccccc2c2cc(CNCCCN3CCOCC3)ccc21	i	i	i	i	-6.3*
CCCCCN1C2=NCCN2c2ccccc21	-6*	i	i	i	i
COc1ccc(C(=O)OCCN2CCCCC2)cc1	i	i	i	i	i
O=C(N/N=C\c1ccc[nH]1)C1COc2ccccc2O1 (stereo unspecified)	i	i	i	51*	i
COC(=O)c1[nH]c2ccccc2c1NC(=O)CN1CC(C)OC(C)C1 (stereo unspecified)	i	i	i	i	i
COc1ccccc1N1CCN(S(=O)(=O)c2cc(Br)cnc2N)CC1	i	i	i	i	i
CCCCN(CC)CCNC(=O)CCC(=O)Nc1ccc2nc(N3CCN(C)CC3)cc(C)c2c1	i	i	i	118*	i
O=C(O)c1ccc(NC(=S)NC(=O)c2ccc(-c3ccccc3)cc2)cc1	-6*	i	i	i	i
Nc1nonc1OCCN1CCN(c2ccc([N+](=O)[O-])c3cccnc23)CC1	i	23*	i	93*	i
COc1cccc(Cn2c(Oc3ccccc3)nc3c2c(=O)n(C)c(=O)n3C)c1	-6*	i	i	i	i
Cc1ccc(Oc2ccccc2NC(=O)CSCC(=O)Nc2cc(C)on2)cc1	-6*	i	i	i	i
CCOc1ccccc1N(CC)C(=O)c1nn(C)c2c1CSc1ccccc1-2	-6*	i	i	i	i
O=C(c1ccc(S(=O)(=O)N2CCCC2)cc1)N1CCN(S(=O)(=O)c2cccc(F)c2)CC1	i	i	i	i	i
CCCN(CCC)CCCNS(=O)(=O)c1ccc2c(c1)oc(=O)n2C	i	i	i	56*	i
O=C(CCCOc1ccc(Cl)cc1Cl)NCCc1ccccn1	i	i	i	i	i
O=C(O)c1cc(-c2ccc(/C=c3\sc4nc5ccc(Br)cc5n4c3=O)o2)ccc1Cl	i	i	40*	i	i
Cc1cc(NC(=O)CSCC(=O)Nc2ccc(Cl)c(C(F)(F)F)c2)no1	-5*	i	i	i	i
COc1ccc([N+](=O)[O-])cc1Nc1c2ccccc2nc2ccccc12	i	i	i	i	i
CN(CCC#N)C(=O)COC(=O)c1ccc2c(c1)C(=O)N(C1CCCCC1)C2=O	i	i	i	i	i
CN1C(=O)CSC1=Nc1ccc(Br)cc1	i	i	i	i	i
Cc1csc2ncnc(N3CCN(C(=S)Nc4ccc(C(F)(F)F)cc4)CC3)c12	i	i	i	i	i
CCCC/C(O)=C1\C(=O)CC(C)(C)CC1=Nc1ccc(OC)cc1	i	12*	i	i	i
COc1ccc(C2C(C(=O)N3CCN(C)CC3)c3cc(OC)c(OC)cc3C(=O)N2C)cc1 (stereo unspecified)	i	i	i	i	i
SMILES	TRPC4 inh	TRPC4 PAM	TRPC6 act	TRPC4 act	TRPC6 inhibitor
CCc1ccccc1NC(=O)CCc1c(C)nc(SC)nc1C	i	i	i	i	i
CCc1ccc(NC(=S)N(CCCN2CCN(C)CC2)Cc2cccs2)cc1	i	10*	i	i	i
O=C(CSc1nnc(NC(=O)c2ccc3c(c2)OCO3)s1)NCc1ccco1	i	11*	i	i	i
CCN1CCN(C(=O)CCc2nnc(CCc3ccccc3OC)o2)[C@@H](C)C1=O	i	i	i	i	i
CCCC1Cc2nc(N3CCCCC3)c(C#N)cc2CO1 (stereo unspecified)	i	10*	i	i	i
Cc1ccc2nc(N(CCN(C)C)C(=O)c3cc(Cl)sc3Cl)sc2c1	i	i	i	i	i
Cc1csc2c(N3CCN(C(=O)c4ccc(C(C)(C)C)cc4)CC3)ncnc12	i	i	i	67*	i
Clc1ccc(CONc2ncnc3nonc23)c(Cl)c1	i	30*	i	i	i
O=S(=O)(O)c1cccc2cccc(Nc3ccccc3)c12	i	i	i	i	i
N=c1c2c(ncn1Cc1ccco1)Oc1ccc3ccccc3c1C2c1ccccc1 (stereo unspecified)	i	i	i	i	i
CC1CCCN(CCCN2C(=O)C3C(C(=O)Nc4ccc(Cl)cc4)C4C=CC3(O4)C2C(=O)NC2CCCCC2)C1 (stereo unspecified)	-6*	i	i	i	i
CC1(c2ccc(OC(F)F)cc2)NC(=O)N(CC(=O)Nc2ccccc2)C1=O (stereo unspecified)	i	i	i	68*	i
Oc1c(C=C2N=c3ccccc3=N2)sc(=S)n1-c1ccccc1	i	i	i	i	i
Cc1ccc(-n2cc(CNC(C)Cn3cncn3)c(-c3ccc(F)cc3)n2)cc1 (stereo unspecified)	i	i	i	64*	i
CC1(C(=O)OCC(=O)NCCNC(=O)COC(=O)C2(C)CC2(Cl)Cl)CC1(Cl)Cl (stereo unspecified)	i	i	i	i	i
CCN(CC)C(=O)c1cc2sc3ccccc3c2s1	i	i	i	i	i
O=Nc1c(-c2c(O)[nH]c3cc(Br)ccc23)[nH]c2ccccc12	i	i	i	i	i
CCCCn1c(NC(=O)C2CCCCC2)nc2ccccc21	i	13*	i	i	i
c1ccc(COc2cccc(CNCc3cccnc3)c2)cc1	-6*	i	i	i	i
CCOc1ccc(NC(=O)c2c(NC(=O)CNCCN3CCOCC3)sc3c2CCC3)cc1	i	i	i	i	-5.7*
Cc1ccc(/C=N/NC(=O)C2COc3ccccc3O2)s1 (stereo unspecified)	i	76*	i	i	i
